Test results: ChEMBL document CHEMBL4229344 (Eur J Med Chem, 2018)

Tests used:
[1] = biological target: Activin receptor type-2A (Homo sapiens) (UniProt P27037); experiment: Binding affinity to wild-type human ACVR2A (V171 to T499 residues) expressed in bacterial expression system assessed as residual binding level at 1 uM by Kinomescan method relative to control
Method in brief: (§1)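 Single-concentration (1 μM) competition-binding screen run by KINOMEscan against a panel of 468 purified kinases and mutants. The read-out is the relative binding activity of the test compound to each kinase.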

[2] = biological target: Cyclin-dependent kinase 2 (Homo sapiens) (UniProt P24941); experiment: Binding affinity to wild-type human full length CDK2 (M1 to L298 residues) expressed in bacterial expression system assessed as residual binding level at 1 uM by Kinomescan method relative to control; method in brief: as §1
[3] = biological target: Serine/threonine-protein kinase DCLK1 (Homo sapiens) (UniProt O15075); experiment: Binding affinity to wild-type human partial length DCAMKL1 (L270 to A662 residues) expressed in mammalian expression system assessed as residual binding level at 1 uM by Kinomescan method relative to control
Method in brief: (§2)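 Kinome-wide competition binding screen against a panel of 468 purified kinases/mutants, with the test compound at a single concentration of 1 μM. Read-out is the relative binding activity of each kinase in the presence of compound.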

[4] = biological target: Serine/threonine-protein kinase DCLK3 (Homo sapiens) (UniProt Q9C098); experiment: Binding affinity to wild-type human partial length DCAMKL3 (E140 to V628 residues) expressed in bacterial expression system assessed as residual binding level at 1 uM by Kinomescan method relative to control; method in brief: as §2
[5] = biological target: Ephrin type-B receptor 1 (Homo sapiens) (UniProt P54762); experiment: Binding affinity to wild-type human partial length EPHB1 (P589 to T911 residues) expressed in bacterial expression system assessed as residual binding level at 1 uM by Kinomescan method relative to control
[6] = biological target: Ephrin type-B receptor 2 (Homo sapiens) (UniProt P29323); experiment: Binding affinity to wild-type human partial length EPHB2 (I597 to L902 residues) expressed in bacterial expression system assessed as residual binding level at 1 uM by Kinomescan method relative to control
[7] = biological target: Receptor tyrosine-protein kinase erbB-2 (Homo sapiens) (UniProt P04626); experiment: Binding affinity to wild-type human partial length ERBB2 (K646 to V1225 residues) expressed in mammalian expression system assessed as residual binding level at 1 uM by Kinomescan method relative to control
[8] = biological target: Insulin receptor (Homo sapiens) (UniProt P06213); experiment: Binding affinity to wild-type human partial length INSR (P997 to E1318 residues) expressed in mammalian expression system assessed as residual binding level at 1 uM by Kinomescan method relative to control
[9] = biological target: Tyrosine-protein kinase Lck (Homo sapiens) (UniProt P06239); experiment: Binding affinity to wild-type human partial length LCK (R207 to P509 residues) expressed in bacterial expression system assessed as residual binding level at 1 uM by Kinomescan method relative to control
[10] = test system: Hepatocyte growth factor receptor (Homo sapiens), P08581 [M1250T]; experiment: Binding affinity to human partial length MET M1250T mutant (D1010 to S1367 residues) expressed in bacterial expression system assessed as residual binding level at 1 uM by Kinomescan method relative to control
Method in brief: (§3)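 Kinome-wide single-concentration binding screen (KINOMEscan) at 1 μM against a panel of 468 purified kinases and mutants. Read-out is relative binding of each kinase compared with control. Selectivity across the panel was summarised as an S(10) score.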

[11] = biological target: Serine/threonine-protein kinase 38-like (Homo sapiens) (UniProt Q9Y2H1); experiment: Binding affinity to wild-type human partial length NDR2 (N34 to E447 residues) expressed in bacterial expression system assessed as residual binding level at 1 uM by Kinomescan method relative to control; method in brief: as §2
Sequence of Serine/threonine-protein kinase 38-like (Homo sapiens) (Q9Y2H1 2-464 limits assumed): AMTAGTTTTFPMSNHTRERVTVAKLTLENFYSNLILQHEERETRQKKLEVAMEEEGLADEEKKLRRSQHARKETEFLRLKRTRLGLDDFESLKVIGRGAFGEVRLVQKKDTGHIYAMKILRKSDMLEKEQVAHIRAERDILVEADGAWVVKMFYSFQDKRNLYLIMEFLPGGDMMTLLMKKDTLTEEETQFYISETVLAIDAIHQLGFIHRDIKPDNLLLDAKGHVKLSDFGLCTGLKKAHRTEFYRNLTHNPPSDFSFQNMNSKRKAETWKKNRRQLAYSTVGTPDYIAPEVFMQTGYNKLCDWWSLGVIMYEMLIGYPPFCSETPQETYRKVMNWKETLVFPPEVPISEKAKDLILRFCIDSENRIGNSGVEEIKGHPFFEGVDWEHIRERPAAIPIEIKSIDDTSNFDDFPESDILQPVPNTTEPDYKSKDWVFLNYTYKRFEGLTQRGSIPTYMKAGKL

[12] = test system: Phosphatidylinositol 4,5-bisphosphate 3-kinase catalytic subunit alpha isoform (Homo sapiens), P42336 [E545A]; experiment: Binding affinity to human partial length PIK3CA E545A mutant (R108 to N1068 residues) expressed in mammalian expression system assessed as residual binding level at 1 uM by Kinomescan method relative to control; method in brief: as §3
[13] = test system: Phosphatidylinositol 4,5-bisphosphate 3-kinase catalytic subunit alpha isoform (Homo sapiens), P42336 [I800L]; experiment: Binding affinity to human partial length PIK3CA I800L mutant (R108 to N1068 residues) expressed in mammalian expression system assessed as residual binding level at 1 uM by Kinomescan method relative to control; method in brief: as §3
[14] = biological target: Serine/threonine-protein kinase PLK1 (Homo sapiens) (UniProt P53350); experiment: Binding affinity to wild-type human partial length PLK1 (A33 to F325 residues) expressed in mammalian expression system assessed as residual binding level at 1 uM by Kinomescan method relative to control
Sequence of Serine/threonine-protein kinase PLK1 (Homo sapiens) (P53350 whole entry, the tested form may be a part): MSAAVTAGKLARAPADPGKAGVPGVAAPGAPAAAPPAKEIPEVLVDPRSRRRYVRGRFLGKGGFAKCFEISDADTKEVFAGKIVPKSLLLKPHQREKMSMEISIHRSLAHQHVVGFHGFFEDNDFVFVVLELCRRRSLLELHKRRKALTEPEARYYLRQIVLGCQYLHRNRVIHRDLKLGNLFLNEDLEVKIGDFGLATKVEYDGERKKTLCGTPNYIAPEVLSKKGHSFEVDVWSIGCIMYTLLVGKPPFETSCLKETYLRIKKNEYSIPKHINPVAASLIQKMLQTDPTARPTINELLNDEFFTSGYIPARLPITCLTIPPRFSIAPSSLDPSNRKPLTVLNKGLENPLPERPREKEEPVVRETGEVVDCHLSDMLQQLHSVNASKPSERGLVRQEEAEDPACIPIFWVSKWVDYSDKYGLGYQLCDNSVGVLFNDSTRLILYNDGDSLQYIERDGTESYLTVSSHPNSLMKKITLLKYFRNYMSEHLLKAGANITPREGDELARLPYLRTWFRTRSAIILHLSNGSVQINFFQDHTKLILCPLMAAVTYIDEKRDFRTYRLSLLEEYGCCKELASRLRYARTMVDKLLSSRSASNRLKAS

[15] = biological target: Serine/threonine-protein kinase PRP4 homolog (Homo sapiens) (UniProt Q13523); experiment: Binding affinity to wild-type human partial length PRP4 (D657 to I1007 residues) expressed in bacterial expression system assessed as residual binding level at 1 uM by Kinomescan method relative to control
Sequence of Serine/threonine-protein kinase PRP4 homolog (Homo sapiens) (Q13523 whole entry, the tested form may be a part): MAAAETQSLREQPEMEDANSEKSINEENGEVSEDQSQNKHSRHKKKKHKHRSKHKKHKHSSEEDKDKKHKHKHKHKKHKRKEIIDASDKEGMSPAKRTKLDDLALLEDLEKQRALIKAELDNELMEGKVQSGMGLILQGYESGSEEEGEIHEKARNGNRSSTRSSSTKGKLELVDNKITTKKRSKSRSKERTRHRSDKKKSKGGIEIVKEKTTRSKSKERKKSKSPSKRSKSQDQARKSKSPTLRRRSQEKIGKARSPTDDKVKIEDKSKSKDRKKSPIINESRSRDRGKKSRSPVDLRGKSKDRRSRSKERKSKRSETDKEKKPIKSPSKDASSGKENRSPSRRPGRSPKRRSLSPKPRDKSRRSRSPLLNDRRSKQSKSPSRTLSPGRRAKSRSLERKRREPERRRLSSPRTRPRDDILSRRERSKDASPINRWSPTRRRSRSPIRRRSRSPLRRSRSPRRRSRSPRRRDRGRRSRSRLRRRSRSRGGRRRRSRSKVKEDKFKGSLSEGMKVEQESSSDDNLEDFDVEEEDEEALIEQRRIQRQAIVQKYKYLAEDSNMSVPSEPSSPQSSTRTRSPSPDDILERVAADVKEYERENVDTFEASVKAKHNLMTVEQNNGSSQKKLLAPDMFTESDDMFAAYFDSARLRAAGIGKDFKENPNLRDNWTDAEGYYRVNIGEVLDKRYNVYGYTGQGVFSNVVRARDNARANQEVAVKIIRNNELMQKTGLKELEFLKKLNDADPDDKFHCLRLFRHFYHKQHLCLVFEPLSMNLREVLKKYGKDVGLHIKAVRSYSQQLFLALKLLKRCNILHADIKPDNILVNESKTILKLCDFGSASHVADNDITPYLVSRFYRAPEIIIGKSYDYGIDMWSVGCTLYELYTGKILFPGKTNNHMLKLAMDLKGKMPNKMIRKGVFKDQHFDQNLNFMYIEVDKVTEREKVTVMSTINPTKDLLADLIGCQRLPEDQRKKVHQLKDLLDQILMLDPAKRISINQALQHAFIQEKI

[16] = biological target: Protein-tyrosine kinase 2-beta (Homo sapiens) (UniProt Q14289); experiment: Binding affinity to wild-type human full length PYK2 (M1 to E967 residues) expressed in bacterial expression system assessed as residual binding level at 1 uM by Kinomescan method relative to control
Sequence of Protein-tyrosine kinase 2-beta (Homo sapiens) (Q14289 whole entry, looked up, the tested form may be a part): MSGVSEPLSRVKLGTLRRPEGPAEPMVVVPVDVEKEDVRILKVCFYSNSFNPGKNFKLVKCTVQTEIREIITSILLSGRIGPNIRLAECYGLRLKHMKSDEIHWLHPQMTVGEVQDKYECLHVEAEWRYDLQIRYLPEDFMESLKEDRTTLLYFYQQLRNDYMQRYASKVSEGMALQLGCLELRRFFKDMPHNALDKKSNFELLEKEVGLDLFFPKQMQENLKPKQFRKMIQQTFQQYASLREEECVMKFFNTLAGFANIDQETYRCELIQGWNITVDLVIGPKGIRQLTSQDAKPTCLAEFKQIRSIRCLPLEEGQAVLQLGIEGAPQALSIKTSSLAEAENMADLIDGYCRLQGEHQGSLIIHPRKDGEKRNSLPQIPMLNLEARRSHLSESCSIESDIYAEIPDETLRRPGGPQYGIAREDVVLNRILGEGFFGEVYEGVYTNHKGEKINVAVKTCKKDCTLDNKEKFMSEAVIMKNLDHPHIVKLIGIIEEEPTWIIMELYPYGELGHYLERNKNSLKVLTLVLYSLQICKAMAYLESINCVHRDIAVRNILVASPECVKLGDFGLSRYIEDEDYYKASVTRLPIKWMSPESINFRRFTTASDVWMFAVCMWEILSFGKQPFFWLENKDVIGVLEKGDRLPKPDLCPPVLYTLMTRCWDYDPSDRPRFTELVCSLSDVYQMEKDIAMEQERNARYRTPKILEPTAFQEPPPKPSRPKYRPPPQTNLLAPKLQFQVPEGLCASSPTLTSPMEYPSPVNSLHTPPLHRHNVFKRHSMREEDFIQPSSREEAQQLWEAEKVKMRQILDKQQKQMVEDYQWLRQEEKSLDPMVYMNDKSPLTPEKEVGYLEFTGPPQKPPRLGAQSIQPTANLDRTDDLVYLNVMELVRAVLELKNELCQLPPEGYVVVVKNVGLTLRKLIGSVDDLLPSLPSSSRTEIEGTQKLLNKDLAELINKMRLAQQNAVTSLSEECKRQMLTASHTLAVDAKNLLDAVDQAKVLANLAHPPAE
Method in brief: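 Single-concentration KINOMEscan (DiscoverX) binding screen at 1 μM against a panel of 468 purified kinases and mutants. The read-out is binding relative to control.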

[17] = biological target: Mitogen-activated protein kinase kinase kinase 20 (Homo sapiens) (UniProt Q9NYL2); experiment: Binding affinity to wild-type human partial length ZAK (M1 to L331 residues) expressed in bacterial expression system assessed as residual binding level at 1 uM by Kinomescan method relative to control
[18] = biological target: Mast/stem cell growth factor receptor Kit (Homo sapiens, UniProt P10721); experiment: Inhibition of TEL-fused c-KIT (unknown origin) expressed in mouse BA/F3 cells assessed as growth inhibition after 72 hrs by CellTiter-Glo or CCK-8 assay; assay type: cell-based
Sequence of Mast/stem cell growth factor receptor Kit (P10721 whole entry, the tested form may be a part): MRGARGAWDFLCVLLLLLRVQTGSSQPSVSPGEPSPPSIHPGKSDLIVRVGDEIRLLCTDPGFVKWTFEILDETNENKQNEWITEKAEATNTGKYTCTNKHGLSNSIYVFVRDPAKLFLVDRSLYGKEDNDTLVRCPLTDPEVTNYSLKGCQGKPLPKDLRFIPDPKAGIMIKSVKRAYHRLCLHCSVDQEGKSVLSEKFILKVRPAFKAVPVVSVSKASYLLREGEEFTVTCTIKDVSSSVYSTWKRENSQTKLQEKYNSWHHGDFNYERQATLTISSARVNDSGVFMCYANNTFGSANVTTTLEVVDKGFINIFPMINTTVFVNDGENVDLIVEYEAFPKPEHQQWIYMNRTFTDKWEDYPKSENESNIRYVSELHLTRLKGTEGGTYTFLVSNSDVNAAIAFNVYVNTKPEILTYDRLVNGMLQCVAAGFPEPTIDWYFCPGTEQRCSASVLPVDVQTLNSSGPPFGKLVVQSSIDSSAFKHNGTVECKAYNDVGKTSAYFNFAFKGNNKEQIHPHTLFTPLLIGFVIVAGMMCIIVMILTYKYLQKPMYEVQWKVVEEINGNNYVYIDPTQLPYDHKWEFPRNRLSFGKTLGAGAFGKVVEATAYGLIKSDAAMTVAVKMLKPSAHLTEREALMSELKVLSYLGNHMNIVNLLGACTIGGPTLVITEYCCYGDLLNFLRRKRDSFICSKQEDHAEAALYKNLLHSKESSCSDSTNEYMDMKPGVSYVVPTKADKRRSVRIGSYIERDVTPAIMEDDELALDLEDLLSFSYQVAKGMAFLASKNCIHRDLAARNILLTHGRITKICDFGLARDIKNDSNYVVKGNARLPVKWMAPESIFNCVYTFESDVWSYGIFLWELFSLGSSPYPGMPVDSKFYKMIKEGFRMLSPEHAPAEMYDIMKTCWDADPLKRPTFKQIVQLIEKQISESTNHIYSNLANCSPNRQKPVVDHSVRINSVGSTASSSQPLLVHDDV
Method in brief: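 Parental BaF3 or IL-3-independent TEL-kinase BaF3 lines, made by retroviral infection and puromycin selection, grown in RPMI 1640 with 10% FBS. Cells seeded at 1–3 × 10^4 cells/mL with serial compound concentrations for 72 h. Viability read by CellTiter-Glo luminescence or CCK-8 absorbance at 450/655 nm and normalised to DMSO. GI50 obtained by triplicate testing with linear regression. Selectivity is the ratio of the two GI50 values.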

[19] = Tmax in Sprague-Dawley rat at 1 mg/kg, iv; assay type: ADME, organism-based; conditions: in vivo
Method in brief: (§4)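 Male Sprague-Dawley rats, 6–8 weeks old and fasted overnight, dosed IV at 1 mg/kg or PO at 10 mg/kg. Formulation was 5% DMSO/40% PEG400/55% saline (1 mg/mL). Jugular blood collected on heparin from 1 min to 8 h (IV) or 5 min to 24 h (PO). Plasma separated by centrifugation at 2–8 °C and stored at −80 °C.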

[20] = Apparent volume of distribution in Sprague-Dawley rat at 1 mg/kg, iv; assay type: ADME, organism-based; conditions: in vivo, read-out: Vz
[21] = Cmax in Sprague-Dawley rat at 1 mg/kg, iv; assay type: ADME, organism-based; set-up: dose 1 mg/kg, route intravenous; conditions: in vivo; method in brief: as §4

Sequence of Activin receptor type-2A (Homo sapiens) (P27037 whole entry, the tested form may be a part): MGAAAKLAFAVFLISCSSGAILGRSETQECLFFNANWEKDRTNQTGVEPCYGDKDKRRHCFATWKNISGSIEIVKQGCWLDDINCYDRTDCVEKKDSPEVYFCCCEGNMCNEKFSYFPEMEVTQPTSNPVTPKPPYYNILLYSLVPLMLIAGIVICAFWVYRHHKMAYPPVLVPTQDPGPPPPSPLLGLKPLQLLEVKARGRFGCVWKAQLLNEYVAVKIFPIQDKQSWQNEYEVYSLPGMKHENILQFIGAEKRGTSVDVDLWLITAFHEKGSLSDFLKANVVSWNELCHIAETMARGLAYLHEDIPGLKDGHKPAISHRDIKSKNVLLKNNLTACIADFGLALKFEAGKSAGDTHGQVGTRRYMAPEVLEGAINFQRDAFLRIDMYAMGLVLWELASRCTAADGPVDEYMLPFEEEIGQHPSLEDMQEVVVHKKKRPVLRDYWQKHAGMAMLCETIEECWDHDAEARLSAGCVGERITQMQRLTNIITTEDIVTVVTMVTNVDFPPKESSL

Cc1ccc(NC(=O)c2ccc(CN(CCN(C)C)C(=O)c3cccnc3)cc2)cc1Nc1nccc(-c2cccnc2)n1
Activity [1]: 96%
Activity [2]: 95%
Activity [3]: 78%
Activity [4]: 89%
Activity [5]: 100%
Activity [6]: 100%
Activity [7]: 85%
Activity [8]: 100%
Activity [9]: 100%
Activity [10]: 86%
Activity [11]: 82%
Activity [12]: 63%
Activity [13]: 79%
Activity [14]: 100%
Activity [15]: 100%
Activity [16]: 99%
Activity [17]: 100%
GI50 [18]: > 10 µM
Tmax [19]: 1.02 min
Vd [20]: 5.98 L/kg
Cmax [21]: 4590 ng/mL
